# Measurements as given in ChEMBL document CHEMBL2385003, “Oleuropein protects against dextran sodium sulfate-induced chronic colitis in mice” (J Nat Prod, 2013).
# Activity calls are given as the source filed them. The calls are words filed in the database; no cut-off is given here.
# What was measured:
# [1] = tested on: IEC-18; experiment: Inhibition of p38 MAPK-induced COX-2 expression in rat IEC-18 cells at 10 uM incubated for 1 hr prior to LPS challenge measured after 24 hrs by Western blot analysis; assay type: cell-based
# How it was run: (§1)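 IEC-18 rat intestinal epithelial cells were seeded at 2.5 × 10^5 cells/mL in DMEM (4.5 g/L glucose, 5% FBS) at 37 °C and 5% CO2. After 24 h the medium was switched to 0.5% FBS. Cells were pretreated with compound for 1 h, then stimulated with LPS 1 μg/mL: 30 min for phospho-p38 and 24 h for COX-2. Cytosolic protein (25 μg) was run on Western blots. Each result is the mean of at least three independent experiments.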
# [2] = tested on: IEC-18; experiment: Inhibition of LPS-induced p38 MAPK phosphorylation in rat IEC-18 cells at 10 uM incubated for 1 hr prior to LPS challenge measured after 30 mins by Western blot analysis; assay type: cell-based; how it was run: as §1
# [3] = Wound healing activity in rat IEC-18 cells assessed as reduction of cell migration at 10 uM after 24 hrs relative to control; assay type: functional; parameters: scale not given: the % may be the effect or the level left
# How it was run: (§2)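 Confluent IEC-18 cells (from 2.5 × 10^5 cells/mL seeding) were moved to 0.5% FBS DMEM and scraped. They were then treated with test substance at 10 and 100 μM, or dexamethasone 10 μM. Migration was counted blind as cells crossing the wound border in a defined area from 0 to 24 h, using photomicrographs at 200×. n = 10.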
# [4] = Antiproliferative activity against rat IEC-18 cells at 10 uM after 24 hrs by MTT assay; assay type: cell-based; conditions: iec-18, 24 h
# [5] = tested on: Mus musculus; experiment: (§3) Antiinflammatory activity in C57BL/6 mouse DSS-induced chronic colitis model assessed as decrease in eosinophil peroxidase activity measured reduction of eosinophil accumulation in colon at 500 mg/kg/day administered through diet for total of 4 weeks for alternative weeks with water measured after 56 days by spectrophotometric analysis relative to DSS-treated mouse; assay type: functional; parameters: scale not given: the % may be the effect or the level left
# How it was run: (§4)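 Female C57BL/6 mice, 6−8 weeks, 18−20 g. Four DSS cycles in drinking water (1% in cycles 1–2, 2% in cycles 3–4; each 7 days DSS, then 7 days water). Diet held 0.25% test substance (about 500 mg/kg/day). Colons taken at day 56 and homogenized in 80 mM phosphate pH 5.4 with 0.5% HTAB. MPO read with TMB/H2O2, 37 °C 3 min, 630 nm. EPO read with o-phenylenediamine/H2O2, 2 min room temperature, 490 nm. NAG read with 4-nitrophenyl N-acetyl-β-D-glucosaminide, 37 °C 5 min, 405 nm. Mean ± SEM, n = 7.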
# [6] = tested on: Mus musculus; experiment: (§5) Antiinflammatory activity in C57BL/6 mouse DSS-induced chronic colitis model assessed as downregulation of COX-2 expression in colon at 500 mg/kg/day administered through diet for total of 4 weeks for alternative weeks with water measured after 56 days by Western blot analysis relative to DSS-treated mouse; assay type: functional
# [7] = tested on: Mus musculus; experiment: Antiinflammatory activity in C57BL/6 mouse DSS-induced chronic colitis model assessed as downregulation of p38 MAPK phosphorylation in colon at 500 mg/kg/day administered through diet for 4 weeks measured after 56 days by Western blot analysis relative to DSS-treated mouse; assay type: functional
# [8] = tested on: Mus musculus; experiment: Antiinflammatory activity in C57BL/6 mouse DSS-induced chronic colitis model assessed as reduction of mucosal injury at 500 mg/kg/day administered through diet for total of 4 weeks for alternative weeks with water measured after 56 days by hematoxylin-eosin staining; assay type: functional, organism-based
# [9] = tested on: Mus musculus; experiment: Antiinflammatory activity in C57BL/6 mouse DSS-induced chronic colitis model assessed as reduction of colon weight to length ratio at 500 mg/kg/day administered through diet for total of 4 weeks for alternative weeks with water measured after 56 days; assay type: functional, organism-based
# How it was run: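 Female C57BL/6 mice received four DSS cycles: 7 days DSS in drinking water (1%, then 2% in cycles 3–4) followed by 7 days water. Diet contained 0.25% test substance, about 500 mg/kg/day. At day 56, colons were removed, rinsed in cold PBS, blotted, weighed and measured to give weight/length (mg/cm). n = 10.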
# [10] = tested on: Mus musculus; experiment: Antiinflammatory activity in C57BL/6 mouse DSS-induced chronic colitis model assessed as inhibition of IL-1beta production in colon at 500 mg/kg/day administered through diet for total of 4 weeks for alternative weeks with water measured after 56 days by ELISA relative to DSS-treated mouse; assay type: functional; conditions: C57BL/6, Colon
# How it was run: (§6)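 Mice were female C57BL/6 on the chronic DSS schedule: 1% DSS in cycles 1–2, 2% in cycles 3–4, each cycle 7 days DSS then 7 days water. Diet carried 0.25% test substance for 56 days. Colon powder was suspended 20% w/v in PBS/0.1% NP-40, sonicated and spun at 20000g. IL-6, IL-1β and IL-10 were measured in supernatants by ELISA as pg/mL per mg protein. Mean ± SEM, n = 7.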
# [11] = tested on: IEC-18; experiment: Inhibition of p38 MAPK-induced COX-2 expression in rat IEC-18 cells at 100 uM incubated for 1 hr prior to LPS challenge measured after 24 hrs by Western blot analysis; assay type: cell-based
# How it was run: (§7)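 IEC-18 cells were seeded at 2.5 × 10^5 cells/mL in DMEM with 5% FBS; after 24 h the medium was switched to 0.5% FBS. Cells were pretreated 1 h with test substance at 100 μM (SB 203580 10 μM as reference), then given LPS 1 μg/mL. Phospho-p38 was read at 30 min and COX-2 at 24 h by Western blot (25 μg protein, 1:1000 antibodies, β-actin normalized). n = 6.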
# [12] = Wound healing activity in rat IEC-18 cells assessed as induction of wound closure at 10 uM after 24 hrs relative to dexamethasone; assay type: functional; how it was run: as §2
# [13] = tested on: Mus musculus; experiment: Antiinflammatory activity in C57BL/6 mouse DSS-induced chronic colitis model assessed as reduction of rectal bleeding at 500 mg/kg/day administered through diet for total of 4 weeks for alternative weeks with water measured after 56 days; assay type: functional, organism-based
# How it was run: (§8)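 Mice and schedule as in the chronic DSS model: four 7-day DSS cycles (1%, 1%, 2%, 2%), each followed by 7 days water, with a diet containing 0.25% test substance. At day 56, stool consistency (normal, loose, diarrhea) and gross rectal bleeding (visible fecal blood, anal examination) were scored within the DAI. n = 10.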
# [14] = tested on: IEC-18; experiment: Inhibition of LPS-induced p38 MAPK phosphorylation in rat IEC-18 cells at 100 uM incubated for 1 hr prior to LPS challenge measured after 30 mins by Western blot analysis; assay type: cell-based; how it was run: as §7
# [15] = tested on: Mus musculus; experiment: Antiinflammatory activity in C57BL/6 mouse DSS-induced chronic colitis model assessed as leukocyte infiltration into mucosal tissue at 500 mg/kg/day administered through diet for total of 4 weeks for alternative weeks with water measured after 56 days by hematoxylin-eosin staining; assay type: functional, organism-based
# [16] = tested on: Mus musculus; experiment: Antiinflammatory activity in C57BL/6 mouse DSS-induced chronic colitis model assessed as effect on NFkappaB pathway in colon at 500 mg/kg/day administered through diet for total of 4 weeks for alternative weeks with water measured after 56 days by Western blot analysis; assay type: functional, organism-based
# [17] = tested on: Mus musculus; experiment: as §5, with “iNOS” for “COX-2”; assay type: functional
# [18] = tested on: Mus musculus; experiment: Antiinflammatory activity in C57BL/6 mouse DSS-induced chronic colitis model assessed as reduction of edema at 500 mg/kg/day administered through diet for total of 4 weeks for alternative weeks with water measured after 56 days by hematoxylin-eosin staining; assay type: functional, organism-based
# [19] = tested on: Mus musculus; experiment: Antiinflammatory activity in C57BL/6 mouse DSS-induced chronic colitis model assessed as prevention of body weight loss at 500 mg/kg/day administered through diet for total of 4 weeks for alternative weeks with water measured after 56 days; assay type: functional, organism-based
# [20] = tested on: Mus musculus; experiment: Antiinflammatory activity in C57BL/6 mouse DSS-induced chronic colitis model assessed as decrease in severity of progressive chronic injury at 500 mg/kg/day administered through diet for total of 4 weeks for alternative weeks with water measured after 56 days; assay type: functional, organism-based
# [21] = Wound healing activity in rat IEC-18 cells assessed as induction of wound closure at 100 uM after 24 hrs relative to dexamethasone; assay type: functional; how it was run: as §2
# [22] = tested on: Mus musculus; experiment: Antiinflammatory activity in C57BL/6 mouse DSS-induced chronic colitis model assessed as induction of IL-10 production in colon at 500 mg/kg/day administered through diet for total of 4 weeks for alternative weeks with water measured after 56 days by ELISA relative to DSS-treated mouse; assay type: functional; conditions: C57BL/6, Colon; how it was run: as §6
# [23] = tested on: Mus musculus; experiment: as §3, with “myeloperoxidase” for “eosinophil peroxidase”, “neutrophil” for “eosinophil”; assay type: functional; parameters: scale not given: the % may be the effect or the level left; how it was run: as §4
# [24] = tested on: Mus musculus; experiment: Toxicity in C57BL/6 mouse assessed as effect on viability at 500 mg/kg/day administered through diet for total of 4 weeks for alternative weeks with water measured after 56 days; assay type: organism-based; conditions: in vivo, 1344 h
# [25] = tested on: Mus musculus; experiment: as §5, with “as up regulation” for “as downregulation”, “of annexin A1 mRNA” for “of COX-2”, “by RT-PCR” for “by Western blot”, “DSS-treated control” for “DSS-treated mouse”; assay type: functional
# How it was run: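 Female C57BL/6 mice (6−8 weeks, 18−20 g) got four cycles of 7 days DSS in drinking water (1% cycles 1–2, 2% cycles 3–4) then 7 days water, with diet at 0.25% test agent throughout. Colons were taken at day 56. cDNA from 500 ng RNA was amplified with annexin A1 primers (25 cycles: 94/60/72 °C, 1 min each) and run on 2% agarose gel.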
# [26] = tested on: Mus musculus; experiment: Antiinflammatory activity in C57BL/6 mouse DSS-induced chronic colitis model assessed as reduction of stool consistency at 500 mg/kg/day administered through diet for total of 4 weeks for alternative weeks with water measured after 56 days; assay type: functional, organism-based; how it was run: as §8
# [27] = Antiproliferative activity against rat IEC-18 cells at 10 to 100 uM after 24 hrs by MTT assay; assay type: cell-based; conditions: iec-18, 24 h
# How it was run: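 IEC-18 rat epithelial cells (passages 18–22) were seeded at 2.5 × 10^5 cells/mL in DMEM (4.5 g/L glucose, 5% FBS). After 24 h the medium was switched to 0.5% FBS and test substance was added at 10 and 100 μM, with dexamethasone 10 μM as reference. Proliferation was read by MTT at 24 h. n = 10.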
# [28] = tested on: Mus musculus; experiment: as §3, with “N-acetylglucosaminidase” for “eosinophil peroxidase”, “macrophage” for “eosinophil”; assay type: functional; parameters: scale not given: the % may be the effect or the level left; how it was run: as §4
# [29] = tested on: Mus musculus; experiment: Antiinflammatory activity in C57BL/6 mouse DSS-induced chronic colitis model assessed as inhibition of IL-6 production in colon at 500 mg/kg/day administered through diet for total of 4 weeks for alternative weeks with water measured after 56 days by ELISA relative to DSS-treated mouse; assay type: functional; conditions: C57BL/6, Colon; how it was run: as §6
smiles,measurement,setting,value
C[S+]([O-])c1ccc(-c2nc(-c3ccc(F)cc3)c(-c3ccncc3)[nH]2)cc1 (centres undefined),inhibition,[1],70%
same,inhibition,[2],Active
C[C@@H]1C[C@H]2[C@@H]3CCC4=CC(=O)C=C[C@]4(C)[C@@]3(F)[C@@H](O)C[C@]2(C)[C@@]1(O)C(=O)CO [DEXAMETHASONE],Activity,[3],20%
same,Activity,[4],Non-toxic
C/C=C1/[C@H](O[C@@H]2O[C@H](CO)[C@@H](O)[C@H](O)[C@H]2O)OC=C(C(=O)OC)[C@H]1CC(=O)OCCc1ccc(O)c(O)c1 [OLEUROPEIN],Activity,[5],46%
same,Activity,[6],68%
same,Activity,[7],<=65%
same,Activity,[8],Active
same,Activity,[9],Active
same,inhibition in vivo at 500 mg/kg/day,[10],25%
same,inhibition,[11],83%
same,Activity,[12],57%
same,Activity,[13],Active
same,inhibition,[14],Active
same,Activity,[15],Active
same,Activity,[16],inactive
same,Activity,[17],58%
same,Activity,[18],Active
same,Activity,[19],Active
same,Activity,[20],Active
same,Activity,[21],80%
same,induction in vivo at 500 mg/kg/day,[22],34%
same,Activity,[23],36%
same,Activity,[24],Non-toxic
same,fold change (FC),[25],46
same,Activity,[26],Active
same,Activity,[27],Non-toxic
same,Activity,[28],42%
same,inhibition in vivo at 500 mg/kg/day,[29],37%
